We go through seven molecules from ChEMBL document CHEMBL4028881, “Synthesis, Pharmacology, and Molecular Docking Studies on 6-Desoxo-N-methylmorphinans as Potent μ-Opioid Receptor Agonists” (J Med Chem, 2017).

The subject of one assay is Mus musculus. In words: Potency index, ratio of moprhine ED50 for antinociceptive activity in sc dosed […] mouse to compound ED50 for antinociceptive activity in sc dosed CD1 mouse. In kind it is functional.
Assay [1] addresses Mu-type opioid receptor (Homo sapiens) (UniProt P35372). In words: Displacement of [3H]-DAMGO from recombinant human MOR expressed in CHO cell membranes after 60 mins by liquid scintillation counting. A digest of the protocol: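 Competition binding on membranes from CHO cells stably transfected with recombinant human MOR. Affinity is reported as Ki. Values are mean ± SEM of at least three independent experiments.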
A general note: In a radioligand displacement assay an active substance lowers the binding of a labelled ligand.

For assay [2] the target is unchanged. In words: Agonist activity at recombinant human MOR expressed in CHO cell membranes after 60 mins by [35S]GTPgammaS binding assay. In kind it is functional. A digest of the protocol: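 [35S]GTPγS binding stimulated by ligand in membranes from CHO cells stably expressing human MOR. Values are mean ± SEM of at least three independent experiments.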
A general note: GTPγS resists hydrolysis and so accumulates on activated G proteins.

The species entered for the next assay is Homo sapiens. In words: Selectivity ratio of Ki for recombinant human DOR expressed in CHO cell membranes to Ki for recombinant human MOR expressed in CHO cell membranes. It counts as cell-based.

Sequence of Mu-type opioid receptor (Homo sapiens) (P35372 whole entry): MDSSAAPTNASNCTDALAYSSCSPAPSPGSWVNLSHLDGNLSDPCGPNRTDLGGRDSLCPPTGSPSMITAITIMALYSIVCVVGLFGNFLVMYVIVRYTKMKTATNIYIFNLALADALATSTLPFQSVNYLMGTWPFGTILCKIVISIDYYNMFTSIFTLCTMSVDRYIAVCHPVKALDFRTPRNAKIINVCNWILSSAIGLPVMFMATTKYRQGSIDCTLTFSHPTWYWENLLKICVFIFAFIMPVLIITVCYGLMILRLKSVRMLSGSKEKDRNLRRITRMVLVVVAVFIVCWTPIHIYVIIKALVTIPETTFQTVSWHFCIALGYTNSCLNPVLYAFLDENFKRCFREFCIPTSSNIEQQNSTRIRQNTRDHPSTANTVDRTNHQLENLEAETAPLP

In the case of `CN1CC[C@]23c4c5ccc(O)c4O[C@H]2CCC[C@@]3(O)[C@H]1C5`, the “Ratio ED50” value in the assay on Mus musculus was “<=1020”. The inhibition result in assay [1] is “Dose-dependent effect”. In addition, in assay [2], the Activity result was “Dose-dependent effect”.
As to `CN1CC[C@]23c4c5ccc(O)c4O[C@H]2CCC[C@@]3(OCc2ccccc2)[C@H]1C5`, the “Ratio ED50” value with Mus musculus is given as “<=1020”. Moreover, the inhibition result in assay [1] is “Dose-dependent effect”. Besides, in assay [2], the Activity result was “Dose-dependent effect”. The Ratio Ki in the assay listed under Homo sapiens was determined as 21.
In the case of `CO[C@@]12CCC(=O)[C@@H]3Oc4c(O)ccc5c4[C@@]31CCN(C)[C@@H]2C5`, in the assay with Mus musculus, the “Ratio ED50” value is reported as “<=1020”. Moreover, in assay [1], the inhibition entry was “Dose-dependent effect”. Further, the Activity result in assay [2] is “Dose-dependent effect”.
On to `CN1CC[C@]23c4c5ccc(O)c4O[C@H]2C(=O)CC[C@@]3(OCc2ccccc2)[C@H]1C5`, for which, in the assay with Mus musculus, the “Ratio ED50” value is reported as “<=1020”. In assay [1], the inhibition entry is “Dose-dependent effect”. In assay [2], the Activity entry was “Dose-dependent effect”.
On to `CO[C@@]12CCC(=O)[C@]3(C)Oc4c(O)ccc5c4[C@@]31CCN(C)[C@@H]2C5`, for which, in the assay on Mus musculus, the “Ratio ED50” value was “<=1020”. In assay [1], the inhibition entry was “Dose-dependent effect”. Besides, the Activity result in assay [2] is “Dose-dependent effect”.
For `CO[C@@]12CCC[C@]3(C)Oc4c(O)ccc5c4[C@@]31CCN(C)[C@@H]2C5`, in the assay with Mus musculus, the “Ratio ED50” value was “<=1020”.
Regarding `CO[C@@]12CCC[C@@H]3Oc4c(O)ccc5c4[C@@]31CCN(C)[C@@H]2C5`, the “Ratio ED50” value with Mus musculus is recorded as “<=1020”. In addition, the inhibition entry in assay [1] was “Dose-dependent effect”. The Activity result in assay [2] is “Dose-dependent effect”.
